# Bioassay records (PubChem BioAssay)
# A selection: hits, their analogues and other compounds. The true share with any hit is near 2.2%.
# FLuc act counter – FLuc activators, initial screening, artefact control for FLuc-dependent activation tests, biochemical, ATPlite luminescence; ATPlite luciferase biochemical, 10 min; 0 = ATP-free wells, 1 = DMSO control; activation factor at 10 µM; Luciferin 4-monooxygenase (Photinus pyralis), P08659; 200,000 tested, under 10 active;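 active means luciferase activation factor, scaled between plate controls, of at least 2 with compound at 10 µM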
# Target sequence (P08659 whole entry, looked up): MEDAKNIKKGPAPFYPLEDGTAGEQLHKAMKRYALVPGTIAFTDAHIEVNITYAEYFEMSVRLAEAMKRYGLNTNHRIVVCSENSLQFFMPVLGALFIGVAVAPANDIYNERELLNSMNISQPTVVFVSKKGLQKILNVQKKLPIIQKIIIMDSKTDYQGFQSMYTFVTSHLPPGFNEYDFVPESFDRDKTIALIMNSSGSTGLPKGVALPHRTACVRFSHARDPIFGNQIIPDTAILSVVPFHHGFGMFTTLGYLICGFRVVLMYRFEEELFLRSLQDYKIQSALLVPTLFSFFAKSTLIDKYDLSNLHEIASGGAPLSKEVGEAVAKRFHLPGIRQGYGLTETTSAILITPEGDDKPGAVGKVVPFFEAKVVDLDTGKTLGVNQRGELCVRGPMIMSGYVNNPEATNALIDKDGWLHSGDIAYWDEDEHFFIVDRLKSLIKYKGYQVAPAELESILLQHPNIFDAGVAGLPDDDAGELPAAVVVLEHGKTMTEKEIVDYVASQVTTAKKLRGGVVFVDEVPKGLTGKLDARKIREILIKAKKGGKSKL
#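 assay system = Luciferase/luciferin detection reagent, cell-free biochemical luciferase assay | also added = ATP substrate | times = 10 min post-reagent at room temperature | measured by = luminescence from luciferase reaction | measure = luciferase activation, seen as luminescence increase over controls | benchmarks = low control with PBS replacing ATP, high control enzyme plus ATP without compound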
# PPC-1+TRAIL kill – compounds killing PPC-1 cancer cells with TRAIL present, primary screen, TRAIL potentiator project, ATPLite luminescence, uHTS; PPC-1 cells + TRAIL, ATPLite viability luminescence; cell killing (% activity), % at 4 µM or 5 µM; 220,000 tested, 0.41% active;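 active means cell killing above 50% in the first pass at 4 µM, then a duplicate retest at 5 µM averaging 50% or more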;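 further: plate controls were cells with TRAIL plus DMSO for no effect and medium-only wells lacking cells for full effect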
# PKD1 kinase inh – inhibitors of human PKD1 kinase, biochemical, fluorescence polarization. Serine/threonine-protein kinase D1 (Homo sapiens), Q15139. PKD1 kinase fluorescence polarization assay. inhibition, % (no concentration beside the values). 200,000 tested, 0.056% active. AID 797, 2007; in the data active means inhibition above about 50%
# FLuc inhib CS – firefly luciferase enzyme inhibitors, primary screen, artefact control for luciferase-based inhibitor screens, biochemical, luminescence, ATPLite; Luciferin 4-monooxygenase (Photinus pyralis), P08659; 10 min; 200,000 tested, 1.5% active; inhibition, % at 10 µM;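 active means inhibition above about 50% when tested at 10 µM, limit read from the data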
# Wee1 degr inh – Wee1 degradation inhibitors, primary screen, cell-based, HeLa, Wee1K328M-luciferase, luminescence; HeLa Luc-Wee1K328M stability; 100% = proteasome inhibitor MG132 effect; reporter increase, % at 5 µM; 220,000 tested, 1.2% active;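 active means activation above the mean of all tested compounds plus 3 SD, set per screening run, cut at about 8.8% in these data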;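 further: cells exposed to compound for 20 h before luminescence read; 0% = DMSO alone and 100% = MG132 at 30 µM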
# C8 TRAIL sens – viability loss with TRAIL in NB7+C8 cells, primary screen, TRAIL sensitizer project, cell-based, ATPlite luminescence | 360,000 tested, 1% active | inhibition (viability loss, TRAIL sensitization), % at 10 µM;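 active means compounds causing at least 50% loss of cell viability in the single-dose screen, relative to plate controls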
# * = called active by the depositor; · = not tested or not shown; ! = not active in a repeat.
SMILES,FLuc act counter,PPC-1+TRAIL kill,PKD1 kinase inh,FLuc inhib CS,Wee1 degr inh,C8 TRAIL sens
CC(C)c1ccccc1NC(=O)COC(=O)c1c2c(nc3ccccc13)CCN(Cc1ccccc1)C2,1.1,24.4,-2.8,-5.5,9.5*,-2.3
COc1ccc(C(=O)C[n+]2cccc(C)c2C)cc1[N+](=O)[O-],1,3.7,-5.8,1.2,10.7*,-3.5
COCC(C)NC(=O)CCc1nnc(C2(c3ccc(Cl)cc3)CCC2)o1 (configuration not stated),1.1,10.9,3.7,-6.7,8.9*,0.8
N/C(=N\OC(=O)c1cc([N+](=O)[O-])ccc1Cl)c1cccnc1,·,15.6,·,·,2.3,15.3
COc1cc(/C=N/NC(=S)Nc2cccc(C(=O)O)c2)ccc1O,0.7,26.7,4.8,25.3,-5.1,34.9
CCN1C(=O)c2ccc(C(=O)Nc3ncc(C)s3)cc2C1=O,0.1,18.3,-0.8,86.0*,-2.0,-1.2
Fc1ccc(NC2=NCCCCC2)cc1,1,27.5,-0.7,-1.9,1.5,-6.9
N/C(=N\OC(=O)c1ccccc1)C(Cc1ccccc1)C(=O)NOC(=O)c1ccccc1 (configuration not stated),·,·,·,·,·,89.4*
CCOC(=O)c1sc(NC(=O)Nc2ccc(F)cc2)nc1C,0.4,41.9,9.4,59.0*,4.0,51.2*
COc1ccc(CCNC(=O)CSc2nnc(CNC(=O)c3c(F)cccc3Cl)o2)cc1OC,·,·,·,·,·,-35.9
COc1ccc(C(=O)N/C(=C/c2cccnc2)C(=O)Nc2cccc(C(C)=O)c2)cc1OC,·,·,·,·,·,-3.0
O=C(N/N=C/c1c(Cl)cccc1Cl)c1n[nH]c2c1CCCC2,0.6,11.1,-4.1,42.0,10.0*,17.9
CCC(=O)Oc1ccc(-c2nc(-c3cccnc3)no2)cc1,0.4,30.9,13.6,60.6*,7.9,19.0
CC(C)[C@H](NC(=O)c1cccc(S(=O)(=O)N2CCOCC2)c1)C(=O)OCC(=O)Nc1cccc(Br)c1,·,·,·,·,·,-5.6
Cc1cc(NC(=O)CCN2C(=O)c3ccccc3C2=O)no1,1,17.2,-5.5,-2.9,4.1,-9.2
O=C1C=C(c2c(O)ccc3ccccc23)c2ccccc2C1=O,·,·,·,·,·,86*
O=C(NCCOc1ccccc1)c1ccccc1NC(=O)C1CCCO1 (configuration not stated),1,0.9,2.5,-4.4,9.9*,3.1
Cc1cc2ncc(-c3ccc(Cl)cc3)cn2n1,0.4,23.7,-2.7,55.8*,-4.2,35.8
Cc1cccc(-c2nc3cc(NC(=O)C4CCCO4)ccc3o2)c1 (configuration not stated),0.2,55.6*,-4.7,83.1*,-2.4,62.9*
Cc1nc2scc(C)n2c(=O)c1S(=O)(=O)N1CCN(c2ccc([N+](=O)[O-])cc2)CC1,·,·,·,·,·,7.4
COC(=O)c1ccc(NC(=O)C(=O)c2cccn2C)cc1,0.2,17.9,-6.7,83.5*,-2.3,61.7*
Oc1ccccc1C1Nc2cccc3cccc(c23)N1,0.4,-15.5,4.0,64.3*,-1.2,0.7
Nc1nc(-c2ccccc2)nc2sc3c(c12)CCCC3,0.1,54.7*,-1.9,85.2*,4.8,76.2*
Cc1ccc(OCc2cc(C(=O)N3CCc4sccc4C3)no2)cc1C,·,·,·,·,·,-35.4
Cc1ccc2nc(NC(=O)c3ccc(-c4nc5ccccc5s4)s3)sc2c1,0.9,10.9,-4.2,5.3,-1.0,66.9*
SMILES,FLuc act counter,PPC-1+TRAIL kill,PKD1 kinase inh,FLuc inhib CS,Wee1 degr inh,C8 TRAIL sens
CCN(c1ccccc1)S(=O)(=O)c1ccc(OC)c(NC(=O)C2=NN(c3ccccc3)C(=O)CC2)c1,·,·,·,·,·,16.1
CCOC(=O)Cc1csc(NC(=O)Nc2ccc(Cl)cc2)n1,·,13.8,·,·,-1.0,2.5
CCc1nnc(NC(=O)c2ccc3ncsc3c2)s1,·,4.5,·,·,-3.0,-0.4
CCN1CCN(C(=O)/C=C/c2ccc(C(C)C)cc2)CC1,·,·,·,·,·,-0.8
O=C(/C=C/Nc1ccc(F)cc1F)c1cccs1,0,63.0*,-11.1,97.7*,0.5,93.2*
CC1CCN(C(=O)CN2C(=O)c3ccccc3S2(=O)=O)CC1,1.1,16.5,2.3,-6.0,9.3*,2.6
CC(=O)Oc1ccc(Cl)cc1/C=C/c1ccc2ccccc2n1,1,9.3,5.0,-2.5,0.5,17.1
S=c1nc[nH]c2nc[nH]c12,·,·,·,·,·,71*
CCCc1nnc(NC(=O)CSc2nnc(-c3ccco3)n2C)s1,·,·,·,·,·,-9.9
COc1ccc(-c2csc(NC(=O)C3CCN(c4ncnc5sc(C)c(C)c45)CC3)n2)cc1OC,·,·,·,·,·,69.0*
Cc1ccc(/C(N)=N/OC(=O)c2cc(-c3ccccc3)nc3ccccc23)cc1,1,-17.2,11.2,2.2,2.1,81.4*
COC(=O)c1cc(C)nc2c1C(=O)C(=O)C=C2N1CCOCC1,·,·,·,·,·,92*
COCCCN=C1NN=C(c2cc(C)n(Cc3ccco3)c2C)CS1,0.3,24.4,-6.8,70.2*,7.5,11.3
O=C(NCc1ccc(F)cc1)C1CCCN(S(=O)(=O)c2ccc(-n3cnnn3)cc2)C1 (configuration not stated),·,·,·,·,·,-3.1
Cc1cccc(C)c1N1C(=O)c2ccccc2NC(=O)C1C(=O)NCc1ccco1 (configuration not stated),·,·,·,·,·,-1.6
c1ccc(-c2cnc(-c3ccccc3)nn2)cc1,·,·,·,·,·,52.1*
Cc1ccc(CSc2nnc(SCC(=O)N/N=C/C=C/c3ccco3)s2)cc1,0.8,22.7,7.0,16.2,0.3,4.0
CN(C)c1ccc(C(=O)Nc2nc3c(s2)CCCC3)cc1,0.4,39.1,1.2,57.5*,2.2,54.5*
CCC(=O)N1CCC1(C)C(=O)NCc1ccccc1SC (configuration not stated),·,·,·,·,·,-8.0
COc1cc(C(=O)Oc2ccccc2/C=N/NC(=O)c2ccc(C)cc2)cc(OC)c1OC,0.9,46.8,-3.2,14.9,4.1,50.1*
O=S1(=O)N=C(Nc2ccc(O)cc2)c2ccccc21,1,11.6,-8.3,-1.0,-0.7,-2.5
O=C(Nc1cccc(Cl)c1N1CCCC1)c1ccc([N+](=O)[O-])o1,1,11.4,0.7,-1.3,-2.3,-4.2
Cc1ccc(Nc2nnc(SCC(=O)c3c(N)n(C4CC4)c(=O)[nH]c3=O)s2)cc1C,·,·,·,·,·,55*
C=CCSc1nnc(NC(=O)c2ccc3c(c2)OCCO3)s1,·,·,·,·,·,31.0
Nc1cnnc(N/N=C\c2ccccc2)c1Cl,·,·,·,·,·,48.7*
CS(=O)(=O)N1CCN(c2nc3ccc(Cl)cc3s2)CC1,·,4.2,·,·,3.6,-6.0
COc1cccc(NC(=O)c2ncc(Cl)c(Cl)c2Cl)c1,0.6,-6.8,-5.0,42.0,2.0,1.3
